Laboratory results as given in ChEMBL document CHEMBL4825671, “Design, synthesis and biological evaluation of novel FXIa inhibitors with 2-phenyl-1H-imidazole-5-carboxamide moiety as P1 fragment” (Eur J Med Chem, 2021).

Assays:
Coagulation factor XI [1] = target: T1, Coagulation factor XI (Homo sapiens, UniProt P03951); assay: Binding affinity to coagulation factor 11a (unknown origin) assessed as inhibition constant using (p-Glu-Pro-Arg-pNa,HCl) as substrate preincubated for 5 mins followed by substrate addition and measured after 10 mins
Coagulation factor XI [2] = target: T1, Coagulation factor XI; assay: Inhibition of coagulation factor 11a (unknown origin) at 100 uM using (p-Glu-Pro-Arg-pNa,HCl) as substrate preincubated for 5 mins followed by substrate addition and measured after 10 mins relative to control; conditions: time 15.0 min
Coagulation factor VII = target: T2, Coagulation factor VII (Homo sapiens, UniProt P08709); assay: Binding affinity to coagulation factor 7a (unknown origin) assessed as inhibition constant using CH3SO2-D-CHA-But-Arg-pNA,ACOH as substrate preincubated for 10 mins followed by substrate addition and further incubated for 10 mins
T2 sequence (P08709 whole entry): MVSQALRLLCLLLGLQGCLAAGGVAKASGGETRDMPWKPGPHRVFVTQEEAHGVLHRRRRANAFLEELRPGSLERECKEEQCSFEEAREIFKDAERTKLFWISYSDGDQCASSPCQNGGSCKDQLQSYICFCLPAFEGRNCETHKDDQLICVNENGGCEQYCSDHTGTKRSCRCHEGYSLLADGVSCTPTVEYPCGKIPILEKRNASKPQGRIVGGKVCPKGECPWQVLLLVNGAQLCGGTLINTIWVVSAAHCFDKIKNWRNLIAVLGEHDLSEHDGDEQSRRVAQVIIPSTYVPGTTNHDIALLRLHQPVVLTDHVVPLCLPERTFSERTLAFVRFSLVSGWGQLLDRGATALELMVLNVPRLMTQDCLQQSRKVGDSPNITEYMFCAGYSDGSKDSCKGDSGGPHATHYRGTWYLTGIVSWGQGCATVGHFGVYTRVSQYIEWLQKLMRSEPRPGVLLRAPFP
Method in brief: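 FVIIa was preincubated with compound or blank buffer at 37 °C for 10 min. Chromogenic substrate was added and absorbance read at 405 nm. Compounds came from DMSO stocks (10 mM) diluted in assay buffer. IC50 was derived from a concentration range.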

Coagulation factor X = Coagulation factor X (Homo sapiens, UniProt P00742); assay: Binding affinity to coagulation factor 10a (unknown origin) assessed as inhibition constant using CH3OCO-D-CHA-Gly-Arg-pNA,ACOH as substrate preincubated for 10 mins followed by substrate addition
Method in brief: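 FXa was preincubated with compound or blank buffer at 25 °C for 10 min. Chromogenic substrate was added and absorbance read at 405 nm. Compounds came from DMSO stocks (10 mM) diluted in assay buffer. IC50 was derived from a concentration range.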

[3] = Binding affinity to thrombin (unknown origin) assessed as inhibition constant using H-D-Phe-Pip-Arg-pNA,2HCl as substrate preincubated for 10 mins followed by substrate addition; set-up: species or system Homo sapiens
Method in brief: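 Thrombin was preincubated with compound or blank buffer at 25 °C for 10 min. Chromogenic substrate was added and absorbance read at 405 nm. Compounds came from DMSO stocks (10 mM) diluted in assay buffer. IC50 was derived from a concentration range.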

Homo sapiens [4] = species: Homo sapiens; assay: Selectivity ratio of Ki for coagulation factor 7a (unknown origin) to Ki for coagulation factor 11a (unknown origin)
Homo sapiens [5] = species: Homo sapiens; assay: Selectivity ratio of Ki for coagulation factor 10a (unknown origin) to Ki for coagulation factor 11a (unknown origin)
Homo sapiens [6] = species: Homo sapiens; assay: Selectivity ratio of Ki for thrombin (unknown origin) to Ki for coagulation factor 11a (unknown origin)
Homo sapiens [7] = species: Homo sapiens; assay: Selectivity ratio of Ki for plasma kallikrein (unknown origin) to Ki for coagulation factor 11a (unknown origin)
Homo sapiens [8] = species: Homo sapiens; assay: Competitive inhibition of coagulation factor 11a (unknown origin) assessed as Km at 0.005 uM using varying levels (p-Glu-Pro-Arg-pNa,HCl) as substrate by Lineweaver-Burk plot analysis
Method in brief: (§1)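 Same FXIa assay (37 °C, 5 min preincubation, 405 nm read), run at four substrate levels with final concentrations of 42.5, 85, 170 and 340. Km and Vmax were taken from a Lineweaver-Burk plot using the Michaelis-Menten relationship.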

Homo sapiens [9] = species: Homo sapiens; assay: Competitive inhibition of coagulation factor 11a (unknown origin) assessed as Km at 0.01 uM using varying levels (p-Glu-Pro-Arg-pNa,HCl) as substrate by Lineweaver-Burk plot analysis; method in brief: as §1
Homo sapiens [10] = species: Homo sapiens; assay: Competitive inhibition of coagulation factor 11a (unknown origin) assessed as Km at 0.02 uM using varying levels (p-Glu-Pro-Arg-pNa,HCl) as substrate by Lineweaver-Burk plot analysis; method in brief: as §1
Homo sapiens [11] = species: Homo sapiens; assay: Competitive inhibition of coagulation factor 11a (unknown origin) assessed as Km at 0.04 uM using varying levels (p-Glu-Pro-Arg-pNa,HCl) as substrate by Lineweaver-Burk plot analysis; method in brief: as §1
Homo sapiens [12] = species: Homo sapiens; assay: Competitive inhibition of coagulation factor 11a (unknown origin) assessed as Vmax at 0.005 to 0.04 uM using varying levels (p-Glu-Pro-Arg-pNa,HCl) as substrate by Lineweaver-Burk plot analysis; conditions: dose 0.005-0.04 µM; method in brief: as §1
Homo sapiens [13] = species: Homo sapiens; assay: Competitive inhibition of coagulation factor 11a (unknown origin) using varying levels (p-Glu-Pro-Arg-pNa,HCl) as substrate by Lineweaver-Burk plot analysis; conditions: dose 0.005-0.04 µM; method in brief: as §1
Oryctolagus cuniculus [14] = assay: Antithrombotic activity in New Zealand White rabbit model of AV-shunt induced thrombosis assessed as reduction in thrombosis weight by measuring inhibition of thrombosis formation at 0.5 mg/kg, administered as iv bolus dose and subsequently followed by 0.8 mg/kg/hr as iv infusion relative to control; format: functional
Method in brief: (§2)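 Male New Zealand White rabbits under urethane anesthesia (1.25 g/kg). A control-period AV shunt gave the baseline thrombus wet weight, found by subtraction. The compound in saline vehicle was then given as an IV bolus followed by continuous IV infusion via the jugular vein. A new AV shunt ran for 40 min. Result is % inhibition of thrombus formation, treatment versus control period. Three rabbits per group.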

Oryctolagus cuniculus [15] = assay: Antithrombotic activity in New Zealand White rabbit model of AV-shunt induced thrombosis assessed as reduction in thrombosis weight by measuring inhibition of thrombosis formation at 2.5 mg/kg, administered as iv bolus dose and subsequently followed by 4 mg/kg/hr as iv infusion relative to control; format: functional; method in brief: as §2
Oryctolagus cuniculus [16] = assay: Antithrombotic activity in New Zealand White rabbit model of AV-shunt induced thrombosis assessed as reduction in thrombosis weight by measuring inhibition of thrombosis formation at 5 mg/kg, administered as iv bolus dose and subsequently followed by 8 mg/kg/hr as iv infusion relative to control; format: functional; method in brief: as §2
Plasma kallikrein = Plasma kallikrein (Homo sapiens, UniProt P03952); assay: Binding affinity to plasma kallikrein (unknown origin) assessed as inhibition constant using D-Pro-Phe,Arg,pNa,2HCl as substrate preincubated for 15 mins followed by substrate addition
Coagulation factor XI [17] = target: T1, Coagulation factor XI; assay: Inhibition of coagulation factor 11a (unknown origin) at 500 uM using (p-Glu-Pro-Arg-pNa,HCl) as substrate preincubated for 5 mins followed by substrate addition and measured after 10 mins relative to control; conditions: time 15.0 min

T1 sequence (P03951 19-387 limits assumed): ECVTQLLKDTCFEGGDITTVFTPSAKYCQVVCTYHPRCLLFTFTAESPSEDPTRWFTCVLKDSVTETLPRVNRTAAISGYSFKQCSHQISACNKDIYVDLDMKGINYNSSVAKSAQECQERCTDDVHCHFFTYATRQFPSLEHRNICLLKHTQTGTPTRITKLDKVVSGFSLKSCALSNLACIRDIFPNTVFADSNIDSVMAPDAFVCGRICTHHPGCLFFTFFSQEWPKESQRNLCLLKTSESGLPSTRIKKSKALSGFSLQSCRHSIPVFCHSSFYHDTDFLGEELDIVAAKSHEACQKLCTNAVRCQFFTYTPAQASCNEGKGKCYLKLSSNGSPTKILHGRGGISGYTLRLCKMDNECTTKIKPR
T1 sequence (P03951 388-625 limits assumed): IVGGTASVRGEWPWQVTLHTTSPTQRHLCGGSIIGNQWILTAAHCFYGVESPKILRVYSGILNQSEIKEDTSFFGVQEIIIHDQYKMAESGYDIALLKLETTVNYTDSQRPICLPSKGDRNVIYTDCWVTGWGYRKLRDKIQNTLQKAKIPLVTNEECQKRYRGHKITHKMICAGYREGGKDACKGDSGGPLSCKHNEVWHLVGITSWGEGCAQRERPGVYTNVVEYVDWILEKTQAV
Chain of Plasma kallikrein (P03952 20-390 limits assumed): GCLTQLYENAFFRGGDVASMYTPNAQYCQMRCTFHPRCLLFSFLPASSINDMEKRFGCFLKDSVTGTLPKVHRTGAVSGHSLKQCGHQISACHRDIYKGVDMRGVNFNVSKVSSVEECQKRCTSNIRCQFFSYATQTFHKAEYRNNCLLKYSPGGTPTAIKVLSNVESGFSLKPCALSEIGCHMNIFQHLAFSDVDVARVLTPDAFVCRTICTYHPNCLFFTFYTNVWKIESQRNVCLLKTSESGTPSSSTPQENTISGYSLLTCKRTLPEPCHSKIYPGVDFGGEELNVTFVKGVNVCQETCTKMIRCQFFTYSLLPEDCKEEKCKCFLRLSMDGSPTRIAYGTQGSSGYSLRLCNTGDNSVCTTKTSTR
Chain of Plasma kallikrein (P03952 391-638 limits assumed): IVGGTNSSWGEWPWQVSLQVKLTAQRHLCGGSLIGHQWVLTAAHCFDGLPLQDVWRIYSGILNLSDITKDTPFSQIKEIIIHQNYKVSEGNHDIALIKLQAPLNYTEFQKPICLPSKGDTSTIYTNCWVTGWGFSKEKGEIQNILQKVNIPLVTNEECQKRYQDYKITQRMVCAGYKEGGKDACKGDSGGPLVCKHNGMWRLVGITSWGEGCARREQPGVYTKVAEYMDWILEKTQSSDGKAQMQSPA
Chain of Coagulation factor X (P00742 41-179 limits assumed): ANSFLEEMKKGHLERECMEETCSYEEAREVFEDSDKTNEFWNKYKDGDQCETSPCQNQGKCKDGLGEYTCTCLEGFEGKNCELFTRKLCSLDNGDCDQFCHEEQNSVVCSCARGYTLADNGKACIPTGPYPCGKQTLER
Chain of Coagulation factor X (P00742 235-488 limits assumed): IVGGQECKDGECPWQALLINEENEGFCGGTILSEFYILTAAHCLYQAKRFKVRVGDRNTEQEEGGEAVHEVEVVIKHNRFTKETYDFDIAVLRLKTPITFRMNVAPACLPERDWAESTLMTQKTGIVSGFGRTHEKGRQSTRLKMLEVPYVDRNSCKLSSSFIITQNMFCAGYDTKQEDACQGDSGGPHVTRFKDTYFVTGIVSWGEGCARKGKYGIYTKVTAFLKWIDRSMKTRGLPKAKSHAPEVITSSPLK

SMILES | Ki (Coagulation factor XI [1]) | further results
Cc1nc(-c2ccc(Cl)cc2)n(O)c1C(=O)N[C@@H](Cc1ccccc1)C(=O)Nc1ccc(C(=O)O)cc1 | > 100 µM | inhibition (Coagulation factor XI [2]): 22.5%
Cc1nc(-c2cccc(Cl)c2F)n(O)c1C(=O)N[C@@H](Cc1ccc(N)cc1)C(=O)Nc1ccc2[nH]c(C(=O)O)cc2c1 | 3.08 µM | –
COn1c(-c2cccc(Cl)c2F)nc(C)c1C(=O)N[C@@H](Cc1ccccc1)C(=O)Nc1ccc(C(=O)O)cc1 | > 100 µM | inhibition (Coagulation factor XI [2]): 0%
COc1ccc(-c2nc(C)c(C(=O)O)n2O)cc1C#N | 243 µM | –
Cc1nc(-c2cccc(Cl)c2F)n(O)c1C(=O)N[C@@H](Cc1ccc(NC(=O)c2ncccn2)cc1)C(=O)Nc1ccc2[nH]c(C(=O)O)cc2c1 | 0.0813 µM | –
Cc1nc(-c2cccc(C#N)c2)n(O)c1C(=O)N[C@@H](Cc1ccccc1)C(=O)Nc1ccc(C(=O)O)cc1 | 23.9 µM | –
Cc1nc(-c2cccc(Cl)c2F)[nH]c1C(=O)N[C@@H](Cc1ccccc1)C(=O)Nc1ccc(C(=O)O)cc1 | 26.4 µM | –
Cc1nc(-c2ccccc2C#N)n(O)c1C(=O)N[C@@H](Cc1ccccc1)C(=O)Nc1ccc(C(=O)O)cc1 | 18.9 µM | inhibition (Coagulation factor XI [2]): 16.4%
Cc1nc(-c2cccc(Cl)c2F)n(O)c1C(=O)N[C@@H](Cc1ccc(F)cc1)C(=O)Nc1ccc2[nH]c(C(=O)O)cc2c1 | 0.486 µM | –
Cc1nc(-c2cccc(Cl)c2F)n(O)c1C(=O)N[C@@H](Cc1ccc(NC(=O)C2CCC2)cc1)C(=O)Nc1ccc2[nH]c(C(=O)O)cc2c1 | 0.0225 µM | –
Cc1nc(-c2cccc(Cl)c2F)n(O)c1C(=O)N[C@@H](Cc1ccc(NC(=O)CC(C)C)cc1)C(=O)Nc1ccc2[nH]c(C(=O)O)cc2c1 | 0.026 µM | –
C#CC(=O)Nc1ccc(C[C@H](NC(=O)c2c(C)nc(-c3cccc(Cl)c3F)n2O)C(=O)Nc2ccc3[nH]c(C(=O)O)cc3c2)cc1 | 0.053 µM | –
Cc1nc(-c2cccc(Cl)c2F)n(O)c1C(=O)N[C@@H](Cc1ccc(NC(=O)C2CCCCC2)cc1)C(=O)Nc1ccc2[nH]c(C(=O)O)cc2c1 | 0.0563 µM | –
Cc1nc(-c2cccc(Cl)c2F)n(O)c1C(=O)N[C@@H](Cc1ccc(NC(=O)C2CC2C)cc1)C(=O)Nc1ccc2[nH]c(C(=O)O)cc2c1 (stereo not given in full) | 0.009 µM | Ki (Coagulation factor VII): 4.19 µM; Ki (Coagulation factor X): > 8 µM; Ki [3]: > 12.5 µM; Ratio Ki (Homo sapiens [4]): > 400; Ratio Ki (Homo sapiens [5]): > 400; Ratio Ki (Homo sapiens [6]): > 400; Ratio Ki (Homo sapiens [7]): 21.3; Km (Homo sapiens [8]): 45.5 µM; Km (Homo sapiens [9]): 60.3 µM; Km (Homo sapiens [10]): 89.9 µM; Km (Homo sapiens [11]): 128 µM; Vmax (Homo sapiens [12]): 0.17 µM/min; inhibition (Homo sapiens [13]): Dose-Dependent Effect; inhibition (INH) (Oryctolagus cuniculus [14]): 26.8%; inhibition (INH) (Oryctolagus cuniculus [15]): 42.67%; inhibition (INH) (Oryctolagus cuniculus [16]): 51.04%; Ki (Plasma kallikrein): 0.192 µM
Cc1nc(-c2ccc(O)c(C#N)c2)n(O)c1C(=O)O | 228 µM | –
NC[C@H]1CC[C@H](C(=O)N[C@@H](Cc2ccccc2)c2nc(-c3ccc4c(N)n[nH]c4c3)c(Cl)[nH]2)CC1 | 0.0015 µM | inhibition (INH) (Oryctolagus cuniculus [14]): 59.26%
Cc1nc(-c2cccc(C#N)c2)n(O)c1C(=O)O | 120 µM | –
Cc1nc(-c2cccc(Cl)c2F)n(O)c1C(=O)N[C@@H](Cc1ccccc1)C(=O)Nc1ccc(C(=O)O)cc1 | 11.8 µM | –

SMILES | Ki (Coagulation factor XI [1]) | further results
Cc1nc(-c2ccccc2Cl)n(O)c1C(=O)N[C@@H](Cc1ccccc1)C(=O)Nc1ccc(C(=O)O)cc1 | > 100 µM | inhibition (Coagulation factor XI [2]): 34.1%
Cc1nc(-c2ccc(C#N)cc2)n(O)c1C(=O)N[C@@H](Cc1ccccc1)C(=O)Nc1ccc(C(=O)O)cc1 | > 100 µM | inhibition (Coagulation factor XI [2]): 0%
Cc1nc(-c2cccc(Cl)c2F)n(O)c1C(=O)N[C@@H](Cc1ccc(NC(=O)c2ccccn2)cc1)C(=O)Nc1ccc2[nH]c(C(=O)O)cc2c1 | 0.155 µM | –
Cc1nc(-c2cccc(Cl)c2F)n(O)c1C(=O)N[C@@H](Cc1ccc(NC(=O)C(C)C)cc1)C(=O)Nc1ccc2[nH]c(C(=O)O)cc2c1 | 0.156 µM | –
Cc1nc(-c2cccc(Cl)c2F)n(O)c1C(=O)N[C@@H](Cc1ccc(NC(=O)C2CC2)cc1)C(=O)Nc1ccc2[nH]c(C(=O)O)cc2c1 | 0.259 µM | –
Cc1nc(-c2cccc(Cl)c2F)n(O)c1C(=O)N[C@@H](Cc1ccccc1)C(=O)Nc1ccc2[nH]c(C(=O)O)cc2c1 | 2.82 µM | –
Cc1nc(-c2cccc(Cl)c2F)n(O)c1C(=O)N[C@@H](Cc1ccc(NC(=O)c2ccccc2)cc1)C(=O)Nc1ccc2[nH]c(C(=O)O)cc2c1 | 0.366 µM | –
Cc1nc(-c2cccc(Cl)c2F)n(O)c1C(=O)N[C@@H](Cc1ccccc1)C(=O)Nc1ccc(CC(=O)O)cc1 | 6.86 µM | –
Cc1nc(-c2cccc(Cl)c2F)n(O)c1C(=O)N[C@@H](Cc1ccc(Br)cc1)C(=O)Nc1ccc2[nH]c(C(=O)O)cc2c1 | 0.962 µM | –
Cc1nc(-c2cccc(Cl)c2F)n(O)c1C(=O)N[C@@H](Cc1ccc(NC(=O)C2CCCC2)cc1)C(=O)Nc1ccc2[nH]c(C(=O)O)cc2c1 | 0.0339 µM | –
Cc1nc(-c2ccc(OCC(C)C)c(C#N)c2)n(O)c1C(=O)O | > 500 µM | inhibition (Coagulation factor XI [17]): 29.8%
Cc1nc(-c2ccccc2)n(O)c1C(=O)N[C@@H](Cc1ccccc1)C(=O)Nc1ccc(C(=O)O)cc1 | > 100 µM | –
Cc1nc(-c2cccc(Cl)c2F)n(O)c1C(=O)N[C@@H](Cc1ccc([N+](=O)[O-])cc1)C(=O)Nc1ccc2[nH]c(C(=O)O)cc2c1 | 7.32 µM | –
CC(=O)Nc1ccc(C[C@H](NC(=O)c2c(C)nc(-c3cccc(Cl)c3F)n2O)C(=O)Nc2ccc3[nH]c(C(=O)O)cc3c2)cc1 | 0.392 µM | –
Cc1nc(-c2cccc(Cl)c2F)n(O)c1C(=O)N[C@@H](Cc1ccc(Cl)cc1)C(=O)Nc1ccc2[nH]c(C(=O)O)cc2c1 | 0.356 µM | –
CC#CC(=O)Nc1ccc(C[C@H](NC(=O)c2c(C)nc(-c3cccc(Cl)c3F)n2O)C(=O)Nc2ccc3[nH]c(C(=O)O)cc3c2)cc1 | 0.031 µM | –
Cc1nc(-c2cccc(Cl)c2F)n(C)c1C(=O)N[C@@H](Cc1ccccc1)C(=O)Nc1ccc(C(=O)O)cc1 | 22.4 µM | –
Cc1nc(-c2cccc(Cl)c2)n(O)c1C(=O)N[C@@H](Cc1ccccc1)C(=O)Nc1ccc(C(=O)O)cc1 | 14.5 µM | –
